Measurements from different studies.
Lines come from different studies, so protocols differ.
Target: cGMP-dependent protein kinase 1 (PRKG1, Homo sapiens, UniProt Q13976)
Sequence (Q13976 1-671, as in one of the studies): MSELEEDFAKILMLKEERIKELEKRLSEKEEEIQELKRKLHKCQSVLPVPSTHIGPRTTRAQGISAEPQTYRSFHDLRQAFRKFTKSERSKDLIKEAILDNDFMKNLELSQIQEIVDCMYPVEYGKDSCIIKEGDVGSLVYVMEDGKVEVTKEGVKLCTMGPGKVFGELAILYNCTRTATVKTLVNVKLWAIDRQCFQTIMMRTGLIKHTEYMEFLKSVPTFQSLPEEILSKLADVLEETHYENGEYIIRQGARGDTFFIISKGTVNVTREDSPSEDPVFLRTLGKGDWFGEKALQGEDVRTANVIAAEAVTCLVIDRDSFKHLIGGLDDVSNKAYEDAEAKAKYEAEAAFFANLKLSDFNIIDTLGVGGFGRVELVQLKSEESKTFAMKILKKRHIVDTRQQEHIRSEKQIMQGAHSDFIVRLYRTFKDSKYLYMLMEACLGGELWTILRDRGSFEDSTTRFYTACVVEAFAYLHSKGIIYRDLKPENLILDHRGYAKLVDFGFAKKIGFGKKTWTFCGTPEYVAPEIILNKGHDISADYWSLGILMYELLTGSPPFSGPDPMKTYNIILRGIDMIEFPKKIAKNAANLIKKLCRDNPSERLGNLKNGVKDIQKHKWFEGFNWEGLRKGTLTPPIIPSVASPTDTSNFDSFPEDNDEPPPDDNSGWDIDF

| SMILES | observed | action | technique | tested at | quantity | result |
| --- | --- | --- | --- | --- | --- | --- |
| C#Cc1n[nH]c2c(-c3cn([C@@H](C)c4ccccc4)c(=O)[nH]c3=O)cc(F)cc12 | enzyme activity | inhibitor | – | 0.1 µM | inhibition | 5.1% |
| Cn1cc(-c2cc(F)cc(N3CCn4c(cc5c4CCCC5)C3=O)c2CO)cc(Nc2ccc(N3CCN(C4COC4)CC3)cn2)c1=O | enzyme activity | inhibitor | – | 0.1 µM | inhibition | 8% |
| COc1ncccc1-c1cnn2ccc(N3CCN(C(=O)OC(C)C)CC3)nc12 | binding | – | competition with immobilised ligand | 1 µM | remaining binding | 100% |
| COc1cc(Nc2ncc(F)c(Nc3ccc4c(n3)NC(=O)C(C)(C)O4)n2)cc(OC)c1OC | binding | – | – | 10 µM | inhibition | 0% |
| N#CC1(c2ccccn2)CCN(Cc2cc(C(=O)O)c(=O)n3ccccc23)CC1 | cell-free assay | – | competition with immobilised ligand | 1 µM | remaining binding | 98% |
| Cn1cc(-c2cccc(N3CCc4c(sc5c4CC(C)(C)C5)C3=O)c2CO)cc(Nc2ccncn2)c1=O | enzyme activity | inhibitor | – | 1 µM | inhibition | 4% |
| C#Cc1n[nH]c2c(-c3cn([C@@H](C)c4ccccn4)c(=O)[nH]c3=O)cc(F)cc12 | enzyme activity | inhibitor | – | 0.1 µM | inhibition | 0.5% |
| Nc1ncc(-c2nc(N3CCOCC3)nc(N3CCOCC3)n2)c(C(F)F)n1 | binding | – | competition with immobilised ligand | 10 µM | remaining binding | 79% |
| Cn1cncc1[C@](O)(COc1ccc(C#N)cc1-c1ccc(OC(F)(F)F)cc1)c1ccc(C#N)cc1 | cell-free assay | – | competition with immobilised ligand | 1 µM | remaining binding | 91% |
| CN1CCC(c2cc(-c3ccncc3)c(-c3ccc(F)cc3)[nH]2)CC1 | enzyme activity | inhibitor | – | 10 µM | inhibition | 9% |
| Cc1nn(C)cc1-c1nc2c(N3CCN(Cc4ccc(Cl)cc4)CC3)c(Cl)cnc2[nH]1 | binding | – | competition with immobilised ligand | 1 µM | remaining binding | 100% |
